Results as given in PubChem BioAssay AID488805 (Broad Institute, 2010).
Active and inactive are the calls of the source.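 How the source made its calls: active means luminescence gain over solvent baseline above 10% of the positive control response, limit may shift with hit yield; inactive means the rest, including opposite-direction effects.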

System: U2OS HRE-luciferase reporter, HIF pathway activation, luminescence
Experiment: HIF pathway activators, HRE-luciferase reporter, dose response, cell-based, U2OS HRE-luc, luminescence, dry powder, set 2 (AID 488805)
Details: not given
In short: (§1)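 material = U2OS cells with HRE-luciferase reporter | quantity = 6,000 cells per well | times = compound exposure 24 h at 37 °C, 21% O2 | detection = luciferase luminescence measured with Steady-Glo reagent | dosing = compound dose series of 8 points, 3-fold steps | buffer or medium = phenol red-free DMEM with 10% fetal bovine serum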

| SMILES | AC50 [µM] |
| --- | --- |
| c1ccc(-c2nnc(-c3ccccn3)nc2NCC2CC2)cc1 | 12.3 |
| c1ccc(-c2nnc(-c3ccccn3)nc2N2CCC(N3CCOCC3)CC2)cc1 | 8.79 |
| Cc1ccc(CNc2nc(-c3ccccn3)nnc2-c2ccccc2)cc1 | 3.29 |
| Cc1cccc(CNc2nc(-c3ccccn3)nnc2-c2ccccc2)c1 | 3.29 |
| Cc1ccc(Nc2nc(-c3ccccn3)nnc2-c2ccccc2)cn1 | 27.9 |
| OCC1CCN(c2nc(-c3ccccn3)nnc2-c2ccccc2)CC1 | 18.7 |
| c1ccc(-c2nnc(-c3ccccn3)nc2Nc2nc3ccccc3s2)cc1 | 8.19 |
| c1ccc(-c2nnc(Nc3nc(-c4ccccn4)nnc3-c3ccccc3)s2)cc1 | 6.81 |
| Cc1cccc(Nc2nc(-c3ccccn3)nnc2-c2ccccc2)n1 | 25.6 |
| CN(C)c1nc(-c2ccccn2)nnc1-c1ccccc1 | 11.7 |
| c1ccc(CNc2nc(-c3ccccn3)nnc2-c2ccccc2)cc1 | 7.03 |
| O=C(NCCCN1CCOCC1)c1cc(-c2ccccc2)on1 | 9.51 |
| c1ccc(-c2csc(Nc3nc(-c4ccccn4)nnc3-c3ccccc3)n2)cc1 | 2.84 |
| Cc1ccccc1CNc1nc(-c2ccccn2)nnc1-c1ccccc1 | 6.05 |
| c1ccc(-c2nnc(-c3ccccn3)nc2N2CCN(c3ccncc3)CC2)cc1 | 8.32 |
| c1ccc(-c2nnc(-c3ccccn3)nc2NCCN2CCOCC2)cc1 | 18.1 |
| CC(C)(C)CCNc1nc(-c2ccccn2)nnc1-c1ccccc1 | 2.59 |
| CN1CCN(c2nc(-c3ccccn3)nnc2-c2ccccc2)CC1 | 14.5 |
| O=C(NCCCCO)c1cc(-c2ccccc2)on1 | 10.5 |
| c1ccc(-c2nnc(-c3ccccn3)nc2Nc2cnc3ccccc3n2)cc1 | 6.4 |
| O=C(NCCCn1ccnc1)c1cc(-c2ccccc2)on1 | 8.16 |
| OCCCNc1nc(-c2ccccn2)nnc1-c1ccccc1 | 21.3 |
| c1ccc(-c2nnc(-c3ccccn3)nc2NCC2CCCCC2)cc1 | 3.12 |
| C=CCNc1nc(-c2ccccn2)nnc1-c1ccccc1 | 8.3 |
| c1ccc(-c2nnc(-c3ccccn3)nc2NCCCN2CCOCC2)cc1 | 11 |

System: not listed separately
Experiment: as above
Details: U2OS HRE-luciferase reporter, HIF pathway activation, luminescence; at 0.056 µM; stronger effect = higher value
In short: as §1

| SMILES | max activation |
| --- | --- |
| Cn1c(NC(=O)c2cc(-c3ccccc3)on2)nc2ccccc21 | 1.19% (inactive) |
| O=C(NC1CCc2ccccc2C1)c1cc(-c2ccccc2)on1 (stereo unspecified) | -4.31% (inactive) |
| O=C(Nc1nnc(-c2ccccc2)s1)c1cc(-c2ccccc2)on1 | -3.85% (inactive) |
| O=C(Nc1ncc2ccccc2n1)c1cc(-c2ccccc2)on1 | 0.964% (inactive) |
| O=C(NCCN1CCCCC1)c1cc(-c2ccccc2)on1 | -1.17% (inactive) |
| Cc1ccc(CNC(=O)c2cc(-c3ccccc3)on2)cc1 | -4.17% (inactive) |
| O=C(NCc1ccccc1)c1cc(-c2ccccc2)on1 | 1.94% (inactive) |
| O=C(c1cc(-c2ccccc2)on1)N1CCC(CO)CC1 | -6.22% (inactive) |

Same assay, conditions: U2OS HRE-luciferase reporter, HIF pathway activation, luminescence; at 0.16 µM; stronger effect = higher value

| SMILES | max activation |
| --- | --- |
| O=C(NCC1CCCCC1)c1cc(-c2ccccc2)on1 | 1.14% (inactive) |

Same assay, conditions: U2OS HRE-luciferase reporter, HIF pathway activation, luminescence; at 0.5 µM; stronger effect = higher value

| SMILES | max activation |
| --- | --- |
| O=C(Nc1cn2ccccc2n1)c1cc(-c2ccccc2)on1 | -5.84% (inactive) |
| CN(C)CCNC(=O)c1cc(-c2ccccc2)on1 | -2.73% (inactive) |
| Cc1ccccc1CNC(=O)c1cc(-c2ccccc2)on1 | 2.16% (inactive) |
| Cn1c(-c2ccccc2)cnc1Nc1nc(-c2ccccn2)nnc1-c1ccccc1 | -0.998% (inactive) |
| O=C(Nc1ncc(-c2ccccc2)o1)c1cc(-c2ccccc2)on1 | -7.77% (inactive) |
| Cc1cccc(CNC(=O)c2cc(-c3ccccc3)on2)c1 | -4.69% (inactive) |
| O=C(Nc1ccc2ccccc2n1)c1cc(-c2ccccc2)on1 | -5.52% (inactive) |

Same assay, conditions: U2OS HRE-luciferase reporter, HIF pathway activation, luminescence; at 4.6 µM; stronger effect = higher value

| SMILES | max activation |
| --- | --- |
| O=C(NC1Cc2ccccc2C1)c1cc(-c2ccccc2)on1 | 2.61% (inactive) |
| O=C(Nc1nc2ccccc2s1)c1cc(-c2ccccc2)on1 | -2.04% (inactive) |
| CC(C)(C)CCNC(=O)c1cc(-c2ccccc2)on1 | 1.55% (inactive) |
| O=C(Nc1nc(-c2ccccc2)cs1)c1cc(-c2ccccc2)on1 | 6.53% (inactive) |
| O=C(c1cc(-c2ccccc2)on1)N1CCC(N2CCOCC2)CC1 | 1.93% (inactive) |
| O=C(c1cc(-c2ccccc2)on1)N1CCN(c2ccncc2)CC1 | 6.21% (inactive) |

Same assay, conditions: U2OS HRE-luciferase reporter, HIF pathway activation, luminescence; at 13.5 µM; stronger effect = higher value

| SMILES | max activation |
| --- | --- |
| O=C(NCC1CC1)c1cc(-c2ccccc2)on1 | 7.82% (inactive) |
| O=C(NCCCO)c1cc(-c2ccccc2)on1 | 8.74% (inactive) |

Same assay, conditions: U2OS HRE-luciferase reporter, HIF pathway activation, luminescence; at 38 µM; stronger effect = higher value

| SMILES | max activation |
| --- | --- |
| Cc1cccc(NC(=O)c2cc(-c3ccccc3)on2)n1 | -6.71% (inactive) |
| O=C(Nc1cnc2ccccc2c1)c1cc(-c2ccccc2)on1 | 2.22% (inactive) |
| O=C(c1cc(-c2ccccc2)on1)N1CCc2cccnc21 | 2.94% (inactive) |
| O=C(c1cc(-c2ccccc2)on1)N1CCC(N2CCCC2)CC1 | 3.88% (inactive) |
| Cc1ccc(NC(=O)c2cc(-c3ccccc3)on2)cn1 | 4.68% (inactive) |
| Cn1c(-c2ccccc2)cnc1NC(=O)c1cc(-c2ccccc2)on1 | 2.14% (inactive) |
| CN1CCN(C(=O)c2cc(-c3ccccc3)on2)CC1 | -5.2% (inactive) |
